# Hits are enriched below; roughly 3.9% of the tested compounds scored in any of these assays.
# CHOP UPR activ: apoptotic UPR (CHOP) activation | actives 0.34% (n = 330,000) | activation, % at 10 µM | AID 449763 | CHO-CHOP luciferase reporter, luminescence; percent of tunicamycin response over DMSO baseline;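 active = at 10 µM dose, activation of 40% or more, normalized to positive control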;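 also: 100% = tunicamycin at 10 µg/mL and 0% = DMSO alone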
#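 Test system: CHO CHOP reporter cells. Input: 500 CHO-CHOP cells per well. Medium: F12 with 10% FBS. Technique: luciferase luminescence. Measure: percent activation relative to tunicamycin control. Dosing: 10 µM compound, 0.5% DMSO. Timing: 16-18 h cell attachment, then 6 h compound exposure, 37 °C.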
# XBP1 UPR activ: adaptive UPR (XBP1) activation; activation, % at 20 µM; actives 0.33% (n = 330,000); AID 463104; CHO-XBP1 luciferase reporter, IRE1-XBP1 UPR activation, luminescence; percent of tunicamycin response, DMSO as zero;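 active = versus positive control, 20 µM dose yields 30% or more activation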;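 also: 100% = tunicamycin at 10 µg/mL and 0% = DMSO only wells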
#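 Material: CHO-XBP1 cells stably carrying IRE1-XBP1-driven luciferase reporter | Medium: F12 with 10% serum | Compound dosing: 20 µM single concentration, DMSO 1% | Incubation: Overnight seeding at 37 °C, 6 h compound treatment at 37 °C | Detection: Steady-Glo luminescence read | Read-out basis: % activation of reporter signal versus tunicamycin and DMSO controls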
# 697 NFkB inh: lowers PMA/ionomycin-induced NF-kB signal in 697 B cells; 697 B-cell NF-kB luciferase reporter, 16 h; inhibition, % at 4 µM; actives 0.33% (n = 330,000); AID 435022; in the data active = inhibition above about 35%
# Jurkat NFkB inh: inhibitors of the PMA/ionomycin-induced NF-kB reporter in Jurkat cells. PMA/ionomycin-induced NF-kB luciferase reporter, luminescence. inhibition, % at 4 µM. actives 0.53% (n = 330,000). AID 435003; in the data active = inhibition above about 50%
# CHOP inhibitor: blocks CHOP induction under ER stress. CHO-K1 CHOP-promoter luciferase, tunicamycin-induced, 15-18 h. inhibition, % at 10 µM. actives 3.8% (n = 220,000);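 active = compounds that reduced the stress-induced luciferase reporter signal by more than about 70% of percent inhibition, limit read from the data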;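 also: 0% = tunicamycin plus vehicle and 100% = wells without tunicamycin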
# Gli-Sufu block: Gli-Sufu pathway antagonism; Sufu-KO-LIGHT fibroblasts, Gli luciferase reporter luminescence; actives 0.74% (n = 340,000); inhibition, % at 5 µM;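 active = inhibition above about 55%, limit read from the data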;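 also: 0% = DMSO-treated cells and 100% = wells with medium but no cells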
# CHOP inh conf: confirmation of CHOP induction inhibitors; shares compounds with CHOP inhibitor; CHO-CHOP promoter luciferase reporter, tunicamycin-induced, luminescence; inhibition, % at 10 µM; actives 45% (n = 2,100);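 active = mean of three repeat readings of reporter signal inhibition above a set limit, cut at about 70% in these data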;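 also: 0% = tunicamycin plus vehicle and 100% = wells lacking tunicamycin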
# Active calls of the source: *; · = no result given.
SMILES,CHOP UPR activ,XBP1 UPR activ,697 NFkB inh,Jurkat NFkB inh,CHOP inhibitor,Gli-Sufu block,CHOP inh conf
Cc1ccnc(N2C(=O)c3cccc4c([N+](=O)[O-])ccc(c34)C2=O)c1,2,-10,11,7,106*,8,-53
CCc1[nH]nc(C(=O)NC2CCCN(Cc3ccccc3F)C2)c1C (configuration not stated),-1,-2,-8,-10,·,10,·
Cc1ccc(S(=O)(=O)Nc2cccc3ncccc23)cc1,1,0,-4,-5,5,2,·
CC(C)=CCc1c(O)ccc(C(=O)Cc2ccccc2)c1O,2,1,0,9,106*,-1,6
O=C(N=c1ccn(-c2nc3ccccc3nc2NS(=O)(=O)c2ccc(Cl)cc2)cc1)c1cccs1,1,2,21,-2,98*,5,-7
CC1CCCC(C)N1C(=O)COC(=O)c1ccc(F)c(S(=O)(=O)N2CCOCC2)c1 (configuration not stated),2,-2,-29,-7,·,-1,·
COc1cccc(NC(=O)CN(C)C(=O)C2CC(=O)N(CCc3ccc(OC)c(OC)c3)C2)c1 (configuration not stated),·,·,·,·,·,-4,·
Cc1cc(N=Nc2c(O)c3ccccc3[nH]c2=O)ccc1N=Nc1ccc(C(=O)N(C)C)cc1,6,0,-52,-11,105*,-42,18
COC(=O)c1c(NC(=O)COC(=O)c2ccc(Cl)nc2)sc(C)c1C,-1,-3,2,-35,·,-5,·
CCN(C[C@H]1N[C@@](Cc2ccccc2)(C(=O)OC)[C@H]2C(=O)N(C)C(=O)[C@@H]12)S(=O)(=O)c1ccc(C(C)(C)C)cc1,1,-3,3,4,·,5,·
CCCc1cc(C(=O)N(C2CCCCC2)C2CCCCC2)no1,0,-2,9,-13,100*,-2,89*
CCN(CC)c1ccc(NC2=C(Cl)C(=O)c3ccccc3C2=O)cc1,·,·,·,·,107*,-40,-11
Cc1cc(C)nc(/N=c2/ssnc2Cl)c1,14,-5,12,-3,96*,4,19
COc1ccc(NC(=O)CC2C(=O)N(c3ccc(F)cc3)C(=S)N2NC(=O)c2ccc(Cl)cc2)cc1 (configuration not stated),2,-1,-23,5,106*,0,43
CCCCC1=CC2=C(c3ccco3)C(=O)C(C)(OC(=O)c3ccc(OC)cc3)C(=O)C2=CN1Cc1ccc2c(c1)OCO2 (configuration not stated),4,6,3,-1,102*,-22,24
CCOc1ccc(/C(=N\O)C(C)NO)cc1 (configuration not stated),0,0,-1,-8,104*,-14,2
Cc1ccc(C)c(NC(=S)NC(NC(=O)/C=C/c2ccccc2)C(Cl)(Cl)Cl)c1 (configuration not stated),24,14,8,2,107*,13,92*
CCC(=O)NC(NC(=S)Nc1cccc2cccnc12)C(Cl)(Cl)Cl (configuration not stated),2,-1,-22,5,10,-3,·
Cc1ccc(Cl)cc1N(CC(=O)NC1CCCC1)C(=O)c1csnn1,1,5,11,3,·,4,·
Nc1cccc(Nc2ccccc2)c1,2,5,-5,20,3,0,·
O=C(Nc1ccc(-c2nc3ccccc3[nH]2)cc1)c1ccc2c(c1)OCO2,13,12,-81,-46,105*,-3,27
COCCn1c(SCC(=O)Nc2ccc(C)cc2C)nc2c(oc3ccccc32)c1=O,-1,-1,-18,-6,101*,-10,22
COc1ccc(C(=O)c2c(C(F)(F)F)oc3c2C(=O)c2ccccc2C3=O)cc1OC,6,-5,-26,32,106*,22,71
O=C1c2ccc3c4c(ccc(c24)C(=O)N1c1cccc(O)c1)C(=O)N(c1cccc(O)c1)C3=O,1,-2,-43,4,101*,22,86*
CC(CSc1nnnn1-c1ccccc1)Cn1c(N2CCCC2)nc2c1c(=O)[nH]c(=O)n2C (configuration not stated),-1,9,12,-1,9,-3,·
SMILES,CHOP UPR activ,XBP1 UPR activ,697 NFkB inh,Jurkat NFkB inh,CHOP inhibitor,Gli-Sufu block,CHOP inh conf
CCOc1cc(/C=C2/C(=O)ON=C2C)ccc1OCc1ccc(F)cc1,24,18,-33,-31,99*,-4,124*
CCC(CC)c1nnc(NC(=O)c2c(C)nn(Cc3ccccc3Cl)c2C)s1,1,-5,-11,16,105*,2,90*
COc1ccc(C2/C=C\CN(C(=O)OCC3c4ccccc4-c4ccccc43)CC(=O)N2Cc2cccc(F)c2)cc1 (configuration not stated),3,1,-10,·,·,5,·
Cc1ccc2ccc(C(Nc3ccccn3)c3ccccc3)c(O)c2n1 (configuration not stated),3,2,-24,8,-51,6,·
Cc1cc(C(=O)OCC(=O)N(C)c2ccccc2)c(C)o1,1,-1,6,-10,·,-3,·
CCOc1cc(/C=N/NC(=O)Cc2ccc(C(F)(F)F)cc2[N+](=O)[O-])c(Br)cc1OC,-1,5,9,-13,101*,-7,100*
CCOC(=O)c1c2ccc(OCC(=O)NN)cc2n2ccccc12,-1,-3,10,-1,33,-4,·
CC1CCN(C(=O)/C(=C/c2ccccc2Cl)c2ccccc2)CC1,0,-2,25,-6,101*,-4,88*
CC(CNC(=S)Nc1cc(F)cc(F)c1)CSc1ccc(Cl)cc1 (configuration not stated),-1,-1,-9,7,97*,17,86*
O=C(O)c1cc(-c2ccc3c(c2)OCCO3)n[nH]1,2,-1,15,24,-3,-7,·
COc1ccc2nc(Nc3ccc4c(c3)OCO4)sc2c1,7,4,-126,-77,2,-70,·
Cc1ccc(NCc2nnc(SCC(=O)O)n2Cc2ccccc2)cc1Cl,-1,-3,-40,-27,-10,1,·
Cc1ccc(OC(=O)CCNC(=O)c2ccccc2Cl)c(Br)c1,-1,1,-9,10,·,3,·
CCOC(=O)N1CCN(C(=O)COC(=O)c2ccc(O)cc2O)CC1,-1,0,16,-1,6,21,·
CNC(=O)c1nnsc1S(=O)c1ccc(Cl)cc1 (configuration not stated),-11,-10,5,49,107*,11,8
CN(C)S(=O)(=O)c1ccc(Cl)c(C(=O)Nc2ccccc2[N+](=O)[O-])c1,-1,-2,-6,-5,22,-17,·
CCOC(=O)Oc1ccc2oc(C)c(C(=O)OCCOC)c2c1,2,1,11,-6,-24,-2,·
CCS(=O)(=O)c1ccc2oc(SCC(=O)c3c(N)n(C4CC4)c(=O)[nH]c3=O)nc2c1,-1,-1,-1,-3,·,-4,·
O=C(/C=C/c1cccc(C(F)(F)F)c1)Nc1cccc(C(F)(F)F)c1,5,6,-21,-11,97*,2,100*
Cc1ccc(OCC(=O)NCCNC(=O)c2cnccn2)cc1,-1,-3,-4,0,·,-16,·
